Laboratory results reported in ChEMBL document CHEMBL4052634, “Covalent inhibitors of LgtC: A blueprint for the discovery of non-substrate-like inhibitors for bacterial glycosyltransferases” (Bioorg Med Chem, 2017).
pIC50, pKi: −log10 of the molar value. Activity calls are given as the source filed them. No cut-off for these calls is given here.

How the values were obtained:
Neisseria meningitidis [1] = test: Inhibition of Neisseria meningitidis alpha-1,4-galactosyltransferase assessed as rate constant for enzyme activity at 25 uM using lactose as substrate preincubated with substrate measured after 20 mins in presence of UDP-Gal
In short: (§1)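 Activity measured at a series of inhibitor concentrations (0.5-200 µM range overall) after pre-incubation with LgtC for 0, 5, 10, 20 and 30 min, using the pre-incubation protocols (lactose 2 mM, UDP-Gal 28 µM, 20 min at 30 °C, malachite green); % of DMSO control plotted semi-logarithmically versus pre-incubation time to give kobs; kobs versus concentration gave Ki and kinact; triplicate.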

Bos taurus = species: Bos taurus; test: Inhibition of bovine beta-1,4-galactosyltransferase at 0.1 to 50 uM using UDP as substrate after 20 mins by malachite green dye-based assay
Neisseria meningitidis [2] = test: Inhibition of Neisseria meningitidis alpha-1,4-galactosyltransferase assessed as rate constant for enzyme activity at 0.5 uM using lactose as substrate preincubated with substrate measured after 20 mins in presence of UDP-Gal; in short: as §1
Neisseria meningitidis [3] = test: Inhibition of Neisseria meningitidis alpha-1,4-galactosyltransferase at 0.1 to 100 uM using lactose as substrate preincubated with compoundfollowed by substrate/UDP-Gal addition measured after 20 min by malachite green dye-based assay
In short: (§2)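 Enzyme (DTT-activated) with MnCl2 5 mM, CIP 10 U/mL, lysozyme 1 mg/mL, 0.01% Triton, 13 mM HEPES pH 7.0 and inhibitor in DMSO (10% final) pre-incubated 10 min at 30 °C before UDP-Gal (28 µM) plus lactose (2 mM) added; 20 min at 30 °C; UDP read by malachite green at 620 nm versus UDP standard curve, background-corrected; triplicate.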

[4] = Inhibition of Neisseria meningitidis alpha-1,4-galactosyltransferase assessed as enzyme activity using lactose as substrate preincubated for 60 mins followed by lactose and UDP-Gal addition measured after 20 mins by malachite green dye-based assay
Neisseria meningitidis [5] = test: Inhibition of Neisseria meningitidis alpha-1,4-galactosyltransferase assessed as rate constant for enzyme activity at 50 uM using lactose as substrate preincubated with substrate measured after 20 mins in presence of UDP-Gal; in short: as §1
[6] = Inhibition of Neisseria meningitidis alpha-1,4-galactosyltransferase assessed as enzyme activity using lactose as substrate preincubated for 20 mins followed by lactose and UDP-Gal addition measured after 20 mins by malachite green dye-based assay
[7] = Inhibition of Neisseria meningitidis alpha-1,4-galactosyltransferase assessed as enzyme activity using lactose as substrate preincubated for 10 mins followed by lactose and UDP-Gal addition measured after 20 mins by malachite green dye-based assay; in short: as §2
[8] = Inhibition of Neisseria meningitidis alpha-1,4-galactosyltransferase assessed as enzyme activity using lactose as substrate preincubated for 30 mins followed by lactose and UDP-Gal addition measured after 20 mins by malachite green dye-based assay
Neisseria meningitidis [9] = test: (§3) Inhibition of Neisseria meningitidis alpha-1,4-galactosyltransferase assessed as consumption of donor UDP-Gal by measuring turnover rate at 0.1 to 100 uM using lactose as substrate preincubated with lactose for 10 mins followed by UDP-Gal addition measured after 20 mins by malachite green dye-based assay relative to total UDP-Gal used
In short: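 Pre-incubation 10 min at 30 °C of activated LgtC, inhibitor (10% DMSO final) and lactose 2 mM in 13 mM HEPES pH 7.0 with MnCl2 5 mM, CIP 10 U/mL, lysozyme 1 mg/mL, 0.01% Triton; reaction started with UDP-Gal 28 µM, 20 min at 30 °C; malachite green readout at 620 nm against UDP standards; triplicate.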

Neisseria meningitidis [10] = test: Inhibition of Neisseria meningitidis alpha-1,4-galactosyltransferase assessed as consumption of donor UDP-Gal by measuring turnover rate at 0.1 to 100 uM using lactose as substrate preincubated for 180 mins followed by lactose and UDP-Gal addition measured after 20 mins by malachite green dye-based assay relative to total UDP-Gal used
Neisseria meningitidis [11] = test: as §3, with “in presence of” for “preincubated with lactose for 10 mins followed by”, “UDP-Gal” for “UDP-Gal addition”, “min” for “mins”, “total amount of” for “total”
In short: (§4)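 No pre-incubation: DTT-activated LgtC with MnCl2 5 mM, CIP 10 U/mL, egg-white lysozyme 1 mg/mL, 0.01% Triton, 13 mM HEPES pH 7.0, lactose 2 mM, inhibitor in DMSO (10% final); started with UDP-Gal 28 µM, 20 min at 30 °C, 20-50% donor turnover. Malachite green read at 620 nm against a UDP calibration curve, background without acceptor subtracted, % of assay window; triplicate minimum; IC50 from sigmoidal fit.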

[12] = Inhibition of Neisseria meningitidis alpha-1,4-galactosyltransferase assessed as enzyme activity using lactose as substrate preincubated for 180 mins followed by lactose and UDP-Gal addition measured after 20 mins by malachite green dye-based assay
[13] = Inhibition of Neisseria meningitidis alpha-1,4-galactosyltransferase assessed as enzyme activity using lactose as substrate preincubated for 5 mins followed by lactose and UDP-Gal addition measured after 20 mins by malachite green dye-based assay
[14] = (§5) Inhibition of Neisseria meningitidis alpha-1,4-galactosyltransferase assessed as enzyme activity using lactose as substrate preincubated for 0 to 30 mins measured after 20 mins in presence of UDP-Gal
Neisseria meningitidis [15] = test: as §5
Neisseria meningitidis [16] = test: as §3, with “substrate preincubated for 10” for “substrate preincubated with lactose for 10”, “followed by substrate and UDP-Gal addition” for “followed by UDP-Gal addition”; in short: as §2
Neisseria meningitidis [17] = test: Inhibition of Neisseria meningitidis alpha-1,4-galactosyltransferase assessed as rate constant for enzyme activity at 200 uM using lactose as substrate preincubated with substrate measured after 20 mins in presence of UDP-Gal; in short: as §1
Neisseria meningitidis [18] = test: Inhibition of Neisseria meningitidis alpha-1,4-galactosyltransferase assessed as rate constant for enzyme activity at 10 uM using lactose as substrate preincubated with substrate measured after 20 mins in presence of UDP-Gal; in short: as §1
Neisseria meningitidis [19] = test: Inhibition of Neisseria meningitidis alpha-1,4-galactosyltransferase assessed as rate constant for enzyme activity at 4 uM using lactose as substrate preincubated with substrate measured after 20 mins in presence of UDP-Gal; in short: as §1
Neisseria meningitidis [20] = test: Inhibition of Neisseria meningitidis alpha-1,4-galactosyltransferase assessed as consumption of donor UDP-Gal by measuring turnover rate at 0.1 to 100 uM using lactose as substrate preincubated for 10 mins with UDP-Gal followed by lactose addition measured after 20 mins by malachite green dye-based assay relative to total amount of UDP-Gal used
In short: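 LgtC pre-incubated 10 min at 30 °C with inhibitor (DMSO, 10% final) and UDP-Gal 28 µM in 13 mM HEPES pH 7.0 with MnCl2 5 mM, CIP 10 U/mL, lysozyme 1 mg/mL, 0.01% Triton; lactose 2 mM then added, 20 min at 30 °C; malachite green absorbance at 620 nm converted via UDP calibration; triplicate.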

[21] = Inhibition of Neisseria meningitidis alpha-1,4-galactosyltransferase assessed as enzyme activity using lactose as substrate in presence of UDP-Gal measured after 20 min by malachite green dye-based assay; in short: as §4
Neisseria meningitidis [22] = test: Inhibition of Neisseria meningitidis alpha-1,4-galactosyltransferase assessed as rate constant for enzyme activity at 1.5 uM using lactose as substrate preincubated with substrate measured after 20 mins in presence of UDP-Gal; in short: as §1
Neisseria meningitidis [23] = test: Inhibition of Neisseria meningitidis alpha-1,4-galactosyltransferase assessed as consumption of donor UDP-Gal by measuring turnover rate at 0.1 to 50 uM using lactose as substrate preincubated for 10 mins followed by lactose and UDP-Gal addition measured after 20 mins by malachite green dye-based assay relative to total UDP-Gal used; in short: as §2

K (Neisseria meningitidis [1]) [min⁻¹]	inhibition (Bos taurus)	K (Neisseria meningitidis [2]) [min⁻¹]	inhibition (Neisseria meningitidis [3])	pIC50 [4]	K (Neisseria meningitidis [5]) [min⁻¹]	pIC50 [6]	pIC50 [7]	pIC50 [8]	inhibition (Neisseria meningitidis [9]) [%]	inhibition (Neisseria meningitidis [11]) [%]	pIC50 [12]	pIC50 [13]	pKi [14]	Kinact (Neisseria meningitidis [15]) [min⁻¹]	inhibition (Neisseria meningitidis [16]) [%]	K (Neisseria meningitidis [18]) [min⁻¹]	K (Neisseria meningitidis [19]) [min⁻¹]	inhibition (Neisseria meningitidis [20]) [%]	pIC50 [21]	SMILES	other results
0.033	inactive	0.002	inactive	5.05	0.068	4.42	< 4.30	4.75	23	29	5.22	< 4.30	4.33	0.104	25 to 41	0.011	0.007	29	< 4.00	O=C1/C(=C\c2cccc(OCc3ccccc3)c2)C(C(F)(F)F)=NN1c1ccccc1	inhibition (Neisseria meningitidis [10]): 19%; K (Neisseria meningitidis [17]): 0.079 min⁻¹
0.047	inactive	0.006	inactive	5.51	0.048	5.19	4.80	5.51	23	30	5.26	4.62	5.36	0.0535	25	0.039	0.023	30	< 4.30	COc1ccc(/C=C2\C(=O)N(c3ccccc3)N=C2C(F)(F)F)cc1Br	K (Neisseria meningitidis [22]): 0.017 min⁻¹; inhibition (Neisseria meningitidis [23]): 46%
